Results reported in ChEMBL document CHEMBL3120115, “Synthesis and biological evaluation of 2-oxonicotinonitriles and 2-oxonicotinonitrile based nucleoside analogues” (Eur J Med Chem, 2014).
pEC50: −log10 of the molar value.

Assays:
Escherichia coli = assay: Antimicrobial activity against Escherichia coli at 250 ug/disc after 48 hrs by well diffusion method; format: functional; settings: read-out: DIZ
Outline: (§1)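 Well diffusion assay. Bacteria were grown on nutrient agar and fungi on Czapek's-Dox agar; spores were inoculated into sterilized medium, dispersed and poured into plates. Compounds were dissolved in DMF at 250 mg/mL and loaded into 1 cm wells. Plates stood 24 h refrigerated for diffusion, then were incubated at 35 °C for 48 h (bacteria) or 28 °C for 5-7 days (fungi). Inhibition zone diameter was read in mm. DMF-only wells served as negative control.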

Aspergillus niger = assay: Antimicrobial activity against Aspergillus niger at 250 ug/disc after 5 to 7 days by well diffusion method; format: functional; settings: read-out: DIZ; outline: as §1
Aspergillus viridinutans = assay: Antimicrobial activity against Aspergillus viridinutans at 250 ug/disc after 5 to 7 days by well diffusion method; format: functional; settings: read-out: DIZ; outline: as §1
Bacillus subtilis = assay: Antimicrobial activity against Bacillus subtilis at 250 ug/disc after 48 hrs by well diffusion method; format: functional; settings: read-out: DIZ; outline: as §1
[1] = Selectivity index, ratio of CC50 for cytotoxicity to EC50 for Influenza A virus H1N1; format: toxicity; settings: read-out: Ratio CC50/EC50
Outline: (§2)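 CC50 is the concentration at which 50% of cells die, and EC50 is the concentration inhibiting 50% of viral infection. SI is calculated as the CC50/EC50 ratio.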

Human alphaherpesvirus 2 = assay: Antiviral activity against HSV2 assessed as inhibition of viral infection; format: functional, organism-based
Hepatitis C virus = assay: Antiviral activity against Hepatitis C virus assessed as inhibition of viral infection by RNA replicon assay; format: functional, organism-based, Hepacivirus hominis
[2] = Selectivity index, ratio of CC50 for cytotoxicity to EC50 for HSV1; format: toxicity; settings: read-out: Ratio CC50/EC50; outline: as §2
Human alphaherpesvirus 1 = assay: Antiviral activity against HSV1 assessed as inhibition of viral infection; format: functional, organism-based
Influenza B virus = assay: Antiviral activity against Influenza B virus by cytopathy assay; format: functional, organism-based
West Nile virus = assay: Antiviral activity against West Nile virus by visual/neutral red test; format: functional, organism-based
Influenza A virus [3] = assay: Antiviral activity against Influenza A virus H3N2 by cytopathy assay; format: functional, organism-based
Influenza A virus [4] = assay: Antiviral activity against Influenza A virus H5N1 by cytopathy assay; format: functional, organism-based
Hepatitis B virus = assay: Antiviral activity against Hepatitis B virus assessed as inhibition of viral infection by DNA virion assay; format: functional, organism-based
Influenza A virus [5] = assay: Antiviral activity against Influenza A virus H1N1 by cytopathy assay; format: functional, organism-based
SARS-CoV [6] = assay: Antiviral activity against SARS coronavirus by visual/neutral red test; format: functional, organism-based; settings: Severe acute respiratory syndrome-related coronavirus
[7] = Selectivity index, ratio of CC50 for cytotoxicity to EC50 for HSV2; format: toxicity; settings: read-out: Ratio CC50/EC50; outline: as §2
[8] = Selectivity index, ratio of CC50 for cytotoxicity to EC50 for Influenza A virus H3N2; format: toxicity; settings: read-out: Ratio CC50/EC50; outline: as §2
[9] = Selectivity index, ratio of CC50 for cytotoxicity to EC50 for Influenza A virus H5N1; format: toxicity; settings: read-out: Ratio CC50/EC50; outline: as §2
[10] = Selectivity index, ratio of CC50 for cytotoxicity to EC50 for Influenza B virus; format: toxicity; settings: read-out: Ratio CC50/EC50; outline: as §2
SARS-CoV [11] = assay: Antiviral activity against SARS coronavirus by visual method; format: functional, organism-based; settings: Severe acute respiratory syndrome-related coronavirus
[12] = Selectivity index, ratio of CC50 for cytotoxicity to EC50 for SARS coronavirus; format: toxicity; settings: read-out: Ratio CC50/EC50; outline: as §2

Row | Structure (SMILES) | zone of inhibition at 250 µg/disc (Escherichia coli) [mm] | zone of inhibition at 250 µg/disc (Aspergillus viridinutans) [mm] | zone of inhibition at 250 µg/disc (Bacillus subtilis) [mm] | pEC50 (Human alphaherpesvirus 2) | pEC50 (Hepatitis C virus) | selectivity ratio [2] | pEC50 (Human alphaherpesvirus 1) | pEC50 (Influenza B virus) | pEC50 (Influenza A virus [3]) | pEC50 (Influenza A virus [4]) | pEC50 (Hepatitis B virus) | selectivity ratio [7] | further results
1 | CC(C)c1ccc(-c2cc(-c3cccs3)n(COCCO)c(=O)c2C#N)cc1 | 0 | 6 | 23 | – | – | – | – | – | – | – | – | – | zone of inhibition at 250 µg/disc (Aspergillus niger): 7 mm
2 | N#Cc1c(-c2ccc(Cl)cc2)cc(-c2ccccn2)n(CCCO)c1=O | 0 | 9 | 3 | – | – | – | – | – | – | – | – | – | –
3 | C=CCOc1nc(-c2ccccn2)cc(-c2ccc(Cl)cc2)c1C#N | 0 | 7 | 1 | – | – | – | – | – | – | – | – | – | –
4 | N#Cc1c(-c2ccc(Cl)cc2)cc(-c2ccccn2)[nH]c1=O | – | – | – | < 3.52 | < 4.00 | 1 | < 3.52 | < 4.44 | < 5.59 | < 4.00 | < 4.00 | 1 | selectivity ratio [1]: > 3.8; pEC50 (West Nile virus): < 5.66; pEC50 (Influenza A virus [5]): 4.59; pEC50 (SARS-CoV [6]): < 6.49
5 | CC(C)c1ccc(-c2cc(-c3cccs3)[nH]c(=O)c2C#N)cc1 | – | – | – | < 3.52 | < 4.00 | 1 | < 3.52 | 4.34 | 4.66 | 4.49 | < 4.00 | 1 | selectivity ratio [8]: > 4.5; selectivity ratio [9]: > 3.1; selectivity ratio [10]: > 2.2; pEC50 (West Nile virus): < 5.66; pEC50 (SARS-CoV [6]): < 4.59
6 | CC(=O)OC[C@H]1O[C@@H](n2c(-c3ccccn3)cc(-c3ccc(Cl)cc3)c(C#N)c2=O)[C@H](OC(C)=O)[C@@H](OC(C)=O)[C@@H]1OC(C)=O | – | – | – | < 3.52 | < 4.00 | 1 | < 3.52 | < 5.49 | 4.62 | 5.49 | < 4.00 | 1 | selectivity ratio [8]: > 4.2; selectivity ratio [9]: 1.3; pEC50 (SARS-CoV [11]): 5.08; pEC50 (West Nile virus): < 5.29; selectivity ratio [12]: 4.3
7 | CC(=O)OC[C@H]1O[C@@H](n2c(-c3cccs3)cc(-c3cccs3)c(C#N)c2=O)[C@H](OC(C)=O)[C@@H](OC(C)=O)[C@H]1OC(C)=O | – | – | – | < 4.22 | < 4.00 | < 2.4 | < 4.22 | < 4.92 | < 4.49 | < 4.72 | < 4.00 | < 2.4 | pEC50 (West Nile virus): < 5.44; selectivity ratio [12]: 1.9; pEC50 (Influenza A virus [5]): < 4.55; pEC50 (SARS-CoV [6]): 5.00
8 | C[C@@]1(O)[C@H](O)[C@@H](CO)O[C@H]1n1ccc(N)nc1=O | – | – | – | – | 5.80 | – | – | – | – | – | – | – | –
9 | Nc1nc2c(ncn2COCCO)c(=O)[nH]1 [ACYCLOVIR] | – | – | – | 5.02 | – | > 30.3 | 5.48 | – | – | – | – | > 10.4 | –
10 | CC1(C)S[C@@H]2[C@H](NC(=O)[C@H](N)c3ccccc3)C(=O)N2[C@H]1C(=O)O [AMPICILLIN] | 18 | – | 20 | – | – | – | – | – | – | – | – | – | –
11 | CN(C)C=O [DIMETHYLFORMAMIDE] | 0 | 0 | 0 | – | – | – | – | – | – | – | – | – | zone of inhibition at 250 µg/disc (Aspergillus niger): 0 mm
12 | CC1(C)O[C@@H]2C[C@H]3[C@@H]4C[C@H](F)C5=CC(=O)C=C[C@]5(C)[C@@]4(F)[C@@H](O)C[C@]3(C)[C@]2(C(=O)CO)O1 [FLUOCINOLONE ACETONIDE] | – | 31 | – | – | – | – | – | – | – | – | – | – | zone of inhibition at 250 µg/disc (Aspergillus niger): 22 mm
13 | Nc1ccn([C@@H]2CS[C@H](CO)O2)c(=O)n1 [LAMIVUDINE] | – | – | – | – | – | – | – | – | – | – | 7.46 | – | –
14 | NC(=O)c1ncn([C@@H]2O[C@H](CO)[C@@H](O)[C@H]2O)n1 [RIBAVIRIN] | – | – | – | – | – | – | – | 5.62 | 5.70 | 5.38 | – | – | selectivity ratio [1]: > 32; selectivity ratio [8]: > 160; selectivity ratio [9]: > 76; selectivity ratio [10]: > 130; pEC50 (Influenza A virus [5]): 5.00
